RORa activator: activators of orphan receptor RORA, primary screen, cell-based, luminescence | Nuclear receptor ROR-alpha (Homo sapiens), P35398 | activation, % at 10 µM | CHO-K1 Gal4-RORA LBD luciferase reporter; percent increase over mock-subtracted basal signal | 65,000 compounds, 1.5% hits;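 active = activation above the mean of all tested compounds plus 3 SD, cut at about 49% in these data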;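 note: 0% = DMSO-treated RORA cells and 100% = added signal equal to DMSO minus mock-transfected cells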
MT1-MMP txn act: MT1-MMP promoter reporter activation – cell-based, luciferase luminescence, primary screen; 86,000 compounds, 0.16% hits; HT1080 MT1-MMP promoter luciferase reporter, overnight; hits give high values; AID 750, 2007; activation factor at 10 µM;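 active = activation factor of at least 2 for MT1-MMP transcription at 10 µM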
SF1 activator: activators of human SF-1, primary screen, cell-based, CHO-K1, Gal4-SF-1 LBD, luciferase luminescence | Steroidogenic factor 1 (Homo sapiens), Q13285 | CHO-K1 Gal4-SF-1 LBD luciferase reporter; % increase over DMSO SF-1-specific signal | activation, % at 10 µM | 65,000 compounds, 1.9% hits;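 active = activation above the mean activation of all tested compounds plus 3 SD, cut at about 50% in these data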
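Test system: CHO-K1 cells co-transfected with Gal4 DBD–human SF-1 LBD, 5xGal4 luciferase reporter. Quantity: 4,000 cells per well. Compound: 10 µM only. Incubation: compound added 1 h post-seeding, 20 h exposure at 37 °C, 5% CO2. Detection: SteadyLite luciferase luminescence. Replication: one test per compound.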
M1 ag: M1 muscarinic receptor agonists, primary screen, CHO-M1 cells, Fluo-4 calcium, agonist mode | Fluo-4 calcium fluorescence; hits give high values | 64,000 compounds, 3% hits | Muscarinic acetylcholine receptor M1 | B-score at 10 µM;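 active = fluorescence rise, raw or as B-score row- and column-corrected plate score, outside the 99.7% band of its plate's samples, either direction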
M1 antagonist: antagonists of rat M1 muscarinic receptor; Muscarinic acetylcholine receptor M1 (Rattus norvegicus), P08482; CHO-M1 cells, Fluo-4 calcium, ACh EC80 antagonist mode; hits give low values; B-score at 10 µM; 64,000 compounds, 3.4% hits; AID 628, 2007;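 active = calcium fluorescence response, raw or row-and-column corrected B-score, differing from the plate sample mean either way at a set confidence level, mostly lower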
Target sequence (P08482 whole entry, looked up): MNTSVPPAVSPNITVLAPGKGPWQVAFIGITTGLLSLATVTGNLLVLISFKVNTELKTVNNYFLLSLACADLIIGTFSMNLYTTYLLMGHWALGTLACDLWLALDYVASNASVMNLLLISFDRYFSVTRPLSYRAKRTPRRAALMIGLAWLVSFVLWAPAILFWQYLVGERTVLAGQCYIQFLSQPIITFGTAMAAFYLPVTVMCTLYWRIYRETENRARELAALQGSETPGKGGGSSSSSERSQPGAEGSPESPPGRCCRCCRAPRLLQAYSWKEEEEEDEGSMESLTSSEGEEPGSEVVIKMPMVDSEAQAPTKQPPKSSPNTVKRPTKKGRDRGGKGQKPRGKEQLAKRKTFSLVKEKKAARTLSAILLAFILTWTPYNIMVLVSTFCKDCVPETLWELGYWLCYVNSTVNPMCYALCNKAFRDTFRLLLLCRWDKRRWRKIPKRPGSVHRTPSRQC
M1 ag confirm: rat M1 muscarinic receptor agonists, confirmation, CHO-M1 cells, Fluo-4 calcium, duplicate retest | shares compounds with M1 ag | fluorescence change (max-min) at 10 µM | 1,700 compounds, 19% hits | Fluo-4 calcium fluorescence, agonist mode; actives lie on both sides;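 active = fluorescence change differs from the solvent-only DMSO control mean at a set confidence level in both duplicate runs; inconclusive = differs from solvent-only control mean in just one of two runs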;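 note: an EC20 dose of acetylcholine follows compound addition during the same imaging run; raw fluorescence intensity difference in instrument units with no normalization to controls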
M4 ag counter: agonist activity at rat M4 receptor, confirmation, counter-screen for M1 allosteric modulator project, cell-based, agonist mode. 1,700 compounds, 9% hits. shares compounds with M1 ag. CHO M4/Gqi5 cells, Fluo-4 calcium fluorescence; actives lie on both sides. fluorescence change (max-min) at 10 µM. AID 1741, 2009;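 active = fluorescence change differing from the plate's solvent-only control wells at 99.7% confidence in both duplicates, whether higher or lower; inconclusive = differs from solvent controls in only one of two duplicates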
Active calls of the source: *; ? = inconclusive; / = no result shown. Hits are enriched below; roughly 6.3% of the tested compounds scored in any of these assays.

SMILES	RORa activator	MT1-MMP txn act	SF1 activator	M1 ag	M1 antagonist	M1 ag confirm	M4 ag counter
Nc1ccc2c(C(F)(F)F)cc(=O)oc2c1	18	1.1	-9	26*	0.2	171*	146
COc1c(Br)cc(Br)cc1C(=O)O	-18	1	6	-0.47	0.67	/	/
Cc1ccc2c(C)nc(Nc3nc(CSc4nnnn4-c4ccccc4)cc(=O)[nH]3)nc2c1	-10	0.8	9	8.6*	-0.6	-13	-19
COc1ccc(CCNC(=O)c2ccccc2NC(=O)c2ccco2)cc1OC	-6	1.1	-2	4*	-0.14	?	-77*
Cn1nnnc1SCC(=O)Nc1ccccc1N1CCCCC1	-3	1	-2	/	/	/	/
Cc1ccc(NC(=O)CCSc2nnnn2-c2ccc3c(c2)OCO3)cc1C	14	1	-6	-2.7*	-0.17	-5.8	-19
CCn1c(CCn2ccnc2C)n[nH]c1=S	-22	1.1	-10	53*	-7.3*	225*	?
N#CC1=C(N)SC(N)=C(C#N)C1Cc1ccccc1	-6	1.1	-4	-1.6	0.34	/	/
CCn1c(C(=O)N2CCC(C(=O)N3CCN(c4ccccn4)CC3)CC2)cc2sccc21	4	1.1	-13	2.5*	-0.7	-19	?
CC(=O)c1c(C)[nH]c(C(=O)N2CCN(c3ncccn3)CC2)c1C	5	1.1	18	-1.2	0.036	/	/
COc1ccc(S(=O)(=O)N2CCSC2c2ccc(N)cc2)cc1 (configuration not stated)	-12	1.1	6	-0.22	-0.39	/	/
COC(=O)[C@@]1(Cc2ccc(OC)cc2)[C@H]2c3cc(C(=O)N(C)C)n(Cc4ccc(O)c(OC)c4)c3C[C@H]2CN1C(=O)c1ccccc1	/	1.1	/	/	/	/	/
CCOC(=O)C1CCCN(c2nc3ccccc3nc2C(C#N)C(=O)OCCOC)C1 (configuration not stated)	-2	1.1	-5	6.8*	-0.83	-7	-28
Cc1ccc(-c2noc(CCC(=O)Nc3ccc4c(c3)OCO4)n2)cc1	-11	1.3	-18	-0.8	0.85	/	/
CCCc1[nH]nc2c1C(CCc1ccccc1)C(C#N)=C(N)O2 (configuration not stated)	-8	1.1	23	2.7*	0.095	?	-24
COc1ccccc1N1CCN(C(=O)CCCC2=NS(=O)(=O)c3ccccc3N2)CC1	14	1.1	6	3.2*	-0.0014	-22*	-54
Cc1nn(C)c(C)c1CN(C)C(=O)c1cnn2c1NC(c1ccccc1)CC2C(F)(F)F (configuration not stated)	-18	1	-11	-3.3*	-0.62	-26*	?
COc1ccc(Cl)cc1N(CC(=O)Nc1ccc2c(c1)OCO2)S(C)(=O)=O	-21	1.1	-20	-2	0.17	/	/
CCCCOc1ccc(-c2nnc(-c3ccncc3)o2)cc1	59*	1.7	39	2.7*	-0.49	-18	?
CC(C)c1[nH]nc2c1C1(CCN(Cc3ccccc3)CC1)C(C#N)=C(N)O2	20	1.3	-7	/	/	/	/
CS(=O)(=O)N(CC(=O)NCc1ccncc1)Cc1ccc(Cl)cc1	-6	1.1	-10	2.2*	-0.9	-5.7	-13
C=CCn1c(SCC(=O)c2ccccc2)nnc1-c1ccc2c(c1)OCO2	10	1.1	5	0.065	-0.05	/	/
COc1ccccc1C1C=C(c2ccc(Cl)cc2)Nc2nc(N3C(=O)CCC3=O)nn21 (configuration not stated)	-8	1.1	-12	-1.2	-0.046	/	/
O=C(OCC(=O)N1CCc2ccccc21)c1ccc(Cl)nc1	/	1.3	/	/	/	/	/
Cc1ccc(C(c2nnnn2C2CCCCC2)N(C)C2CCCCC2)cc1 (configuration not stated)	/	1.1	/	/	/	/	/
SMILES	RORa activator	MT1-MMP txn act	SF1 activator	M1 ag	M1 antagonist	M1 ag confirm	M4 ag counter
Cc1cc(=O)oc2cc(OCC(=O)OCc3nnc(-c4ccccc4)o3)ccc12	-10	1	6	37*	-0.17	-4.5	-21
O=C(Nc1cccc(NC(=O)c2cccs2)c1)c1ccco1	-10	1	-13	2.2	-0.4	/	/
O=C(Cn1ncc2c(=O)oc3ccccc3c21)N1CCCN(Cc2ccccc2F)C1	-17	1.1	-15	6*	-0.88	-10	-33
CCc1c(-c2ccccc2)nc2nc(C)c(C)nn12	-16	1.1	1	46*	0.24	237*	219*
CCCn1nnnc1SCC(=O)Nc1nnc(CC)s1	-2	1.1	7	2.6*	-0.077	-18	?
C=C(C)c1cccc(C(C)(C)NC(=O)Nc2ccc3[nH]c(=O)[nH]c3c2)c1	-4	1.1	6	0.42	0.023	/	/
CC(Oc1ccc(Cl)cc1Cl)C(=O)Nc1ccncc1 (configuration not stated)	5	1	-15	7.3*	-1	-5	-19
Cn1c(=O)c(C(=O)COC(=O)c2cc(C(F)(F)F)nc3c(C(F)(F)F)cccc23)c(N)n(Cc2ccccc2)c1=O	/	1.1	/	/	/	/	/
N#Cc1c(NC(=O)COC(=O)C2CC3C=CC2C3)oc(-c2ccccc2)c1-c1ccccc1 (configuration not stated)	-13	0.9	-10	-0.039	0.00058	/	/
Cc1ccc(OCc2nnc(SCC(=O)Nc3sc(C)c(C)c3C#N)n2C)cc1	10	1	5	-0.044	0.05	/	/
C=C(CC1([C@@H](NP(=O)(c2ccccc2)c2ccccc2)[C@H]2C[C@@H]2CCCC)CC1)c1ccccc1	/	1.1	/	/	/	/	/
O=C(Nc1nc2nc(-c3ccccc3)cc(-c3ccccc3)n2n1)c1ccco1	-8	1.1	3	3.8*	0.021	-24*	-57
CCOC(=O)CNC(=O)CSc1ncnc2c1cnn2-c1ccc(C)cc1	-14	/	-23	-2.2*	0.00036	5.3	-19
CC(C)CN1CCC(C(=O)NCC2CCCO2)CC1 (configuration not stated)	/	1	/	/	/	/	/
O=C(c1ccco1)N1CCN(CC2CC3C=CC2C3)CC1 (configuration not stated)	24	1.2	29	6.2*	-2.4*	?	-57
COc1ccc(-c2noc(CCC(=O)Nc3ccc4c(c3)OCCO4)n2)cc1	-11	/	16	3.7*	-2*	20	-11
Cn1c(SCC(=O)N2CCN(c3ccccc3)CC2)nnc1-c1cc2ccccc2o1	-8	1	10	1	0.17	/	/
CCN1CCN(CCNC(=O)C2CCCN(Cc3nc(-c4cccc(Cl)c4)oc3C)C2)CC1 (configuration not stated)	26	1.1	4	0.76	0.38	/	/

Screens from PubChem.
